Measured values: article PMC4243704 (European journal of pharmaceutics and biopharmaceutics : …, 2013)
Like-named read-outs stand apart in the source and are kept apart here.

Legend:
[1] = Chemical stability in simulated gastric fluid; type: physicochemical; conditions: for SGF t1/2: SGF pH 1.2, 37 °C
Method in brief: (§1)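 Incubated in simulated gastric fluid (pH 1.2) or simulated intestinal fluid at 37 °C. Remaining prodrug measured over time by reverse-phase C18 HPLC (0.1% TFA water/acetonitrile gradient). t1/2 estimated by linear regression of pseudo-first-order plots of prodrug concentration vs time.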

[2] = Chemical stability in simulated intestinal fluid; type: physicochemical; conditions: for SIF (pH 6.5) t1/2: 37 °C
Method in brief: as §1

[3] = Chemical stability in pH 7.4 phosphate buffer; type: physicochemical; conditions: for Buffer pH 7.4 t1/2: phosphate buffer pH 7.4, 37 °C
Method in brief: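 Non-enzymatic hydrolysis in 10 mmol/L phosphate buffer pH 7.4, triplicate wells, 37 °C up to 120 min. Aliquots quenched in acetonitrile with 0.1% TFA, filtered, and run on reverse-phase C18 HPLC (TFA water/acetonitrile gradient). t1/2 from linear regression of pseudo-first-order plots of prodrug concentration vs time.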

[4] = Enzymatic stability in Caco-2 cell homogenates; type: in vitro ADME; conditions: for Caco-2 cell homogenates t1/2: 500 μg/mL protein, 37 °C; for Stability in cell homogenate, D-prodrug relative to L-prodrug: Caco-2 cell homogenates (assigned from Table 2 ratios)
[5] = Microsomal stability; type: in vitro ADME, human; conditions: for Human liver microsome t1/2: 500 μg/mL microsomal protein, NADPH, 37 °C
[6] = target: T1, Thymidine phosphorylase (Homo sapiens, UniProt P19971); test: Stability toward thymidine phosphorylase; type: in vitro ADME
T1 sequence (P19971 11-482): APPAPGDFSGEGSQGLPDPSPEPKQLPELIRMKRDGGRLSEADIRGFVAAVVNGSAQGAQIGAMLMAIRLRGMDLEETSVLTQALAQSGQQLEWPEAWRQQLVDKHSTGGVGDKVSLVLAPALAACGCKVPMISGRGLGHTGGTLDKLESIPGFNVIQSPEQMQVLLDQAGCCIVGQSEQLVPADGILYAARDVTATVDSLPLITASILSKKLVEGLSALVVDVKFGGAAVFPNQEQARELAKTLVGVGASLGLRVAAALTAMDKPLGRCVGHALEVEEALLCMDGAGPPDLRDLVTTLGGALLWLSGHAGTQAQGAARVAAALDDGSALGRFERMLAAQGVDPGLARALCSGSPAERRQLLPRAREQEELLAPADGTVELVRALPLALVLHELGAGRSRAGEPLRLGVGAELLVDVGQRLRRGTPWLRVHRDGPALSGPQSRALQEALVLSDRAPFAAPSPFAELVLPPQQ

[7] = Enzymatic stability in AsPC-1 cell homogenates; type: in vitro ADME; conditions: for AsPC-1 cell homogenates t1/2: 500 μg/mL protein, 37 °C; for Stability in cell homogenate, D-prodrug relative to L-prodrug: AsPC-1 cell homogenates (assigned from Table 2 ratios)
[8] = tested on: Caco-2 cells; test: Uptake study in Caco-2 cells; type: cell-based; conditions: for Cytosine (%) of species found in cells / Gemcitabine (%) of species found in cells / Prodrug (%) of species found in cells: Caco-2 uptake without Gly-Pro, 1 h
[9] = tested on: AsPC-1 cells; test: Uptake study in AsPC-1 cells; type: cell-based; conditions: for Cytosine (%) of species found in cells / Gemcitabine (%) of species found in cells / Prodrug (%) of species found in cells: AsPC-1 uptake, 100 μM, 1 h; for Uptake amount, D-prodrug relative to L-prodrug (higher): 100 μM drug solution
[10] = tested on: AsPC-1 cells; test: Cell proliferation assay; type: cell-based
Method in brief: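 AsPC-1 cells seeded at 125,000/well and grown 24 h in RPMI-1640 + 10% FBS, then washed with pH 6.0 uptake buffer. Test compound 2-fold serially diluted (5 to 0.078 mmol/L) in that buffer and applied for 2 h at 37 °C; buffer alone served as 100% viability. After washing, 24 h recovery in medium. XTT/phenazine methosulfate read at 450 nm; GI50 from nonlinear fitting.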

[11] = tested on: mouse jejunum; test: In situ single-pass intestinal perfusion in mice
[12] = Caco-2 cell monolayer permeability, apical-to-basolateral; type: in vitro ADME; conditions: human, Caco-2
Method in brief: (§2)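 Caco-2 cells grown 21–24 days on collagen-coated PTFE inserts, TEER 550–600 Ω cm2. Apical MES (pH 6.0) and basolateral HEPES (pH 7.4) buffers, preincubated 15 min at 37 °C. 0.1 mM test compound in apical MES, ±10 mM Gly-Pro. Receiver sampled at 15–120 min at 37 °C with buffer replacement. Samples acidified with 0.1% TFA and analysed by HPLC.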

[13] = tested on: Caco-2 monolayer; test: as above; type: in vitro ADME
Method in brief: as §2

[14] = In situ single-pass intestinal perfusion in mice; conditions: female, BALB/c, mouse, other: in situ single-pass intestinal (jejunal) perfusion, pH 6
[15] = for Concentration in plasma, D-prodrug relative to L-prodrug (higher): mouse plasma after in situ perfusion, prodrug plus metabolites
[16] = read-out: GI50 AsPC-1, 2 h exposure at pH 6.0, 24 h recovery, XTT

| Compound | SGF t1/2 [1] [min] | SIF (pH 6.5) t1/2 [2] [min] | Buffer pH 7.4 t1/2 [3] [min] | Caco-2 cell homogenates t1/2 [4] [min] | Human liver microsome t1/2 [5] [min] | Thymidine phosphorylase t1/2 [6] [min] | AsPC-1 cell homogenates t1/2 [7] [min] | Cytosine (%) of species found in cells [8] [%] | Gemcitabine (%) of species found in cells [8] [%] | Prodrug (%) of species found in cells [8] [%] | Cytosine (%) of species found in cells [9] [%] | Gemcitabine (%) of species found in cells [9] [%] | Prodrug (%) of species found in cells [9] [%] | GI50 [10, 16] [mM] | Stability in cell homogenate, D-prodrug relative to L-prodrug [4] [fold] | Stability in cell homogenate, D-prodrug relative to L-prodrug [7] [fold] | Uptake amount, D-prodrug lower than L-prodrug ([8]; Caco-2 cells) [%] | Uptake amount, D-prodrug relative to L-prodrug (higher) ([9]; AsPC-1 cells) [fold] | Concentration in plasma, D-prodrug relative to L-prodrug (higher) [15] [fold] | further results |
| --- | --- | --- | --- | --- | --- | --- | --- | --- | --- | --- | --- | --- | --- | --- | --- | --- | --- | --- | --- | --- |
| 5′-L-Valyl-gemcitabine | >120 | >120 | >120 | 19.5 ± 1.9 | 27.8 ± 13.6 | >120 | 13.8 ± 3.3 | 0 | 15 | 85 | 20 | 11 | 69 | 2 ± 0.8 | – | – | – | – | – | Membrane permeability, L-prodrug better than D-prodrug ([11]; mouse in situ perfusion): 87% |
| Nc1ccn([C@@H]2O[C@H](COC(=O)[C@@H](N)Cc3ccccc3)[C@@H](O)C2(F)F)c(=O)n1 [5′-L-Phenylalanyl-gemcitabine] | >120 | >120 | >120 | 2.0 ± 0.3 | 1.8 ± 0.2 | 31.9 ± 5.0 | 6.8 ± 2.0 | 0 | 18 | 82 | 10 | 84 | 6 | 4.3 ± 1.5 | – | – | – | – | – | – |
| Nc1ccn([C@@H]2O[C@H](CO)[C@@H](O)C2(F)F)c(=O)n1 [Gemcitabine, reference compound] | – | – | – | – | – | – | – | – | 50 | – | – | 90 | – | – | – | – | – | – | – | Degradation in SGF [1]: no significant degradation; half-life ([1]; simulated gastric fluid (SGF), pH 1.2): > 120 min; Degradation in SIF [2]: no significant degradation; half-life ([2]; simulated intestinal fluid (SIF), pH 6.5): > 120 min; Degradation in pH 7.4 phosphate buffer ([3]; pH 7.4): no significant degradation; half-life ([3]; phosphate buffer, pH 7.4): > 120 min; half-life ([4]; human, Caco-2, pH 7.4): 105 ± 6.1 min; half-life ([5]; human, human liver microsomes, pH 7.4): 45.3 ± 3.3 min; Resistance against thymidine phosphorylase (words) [6]: rapidly cleaved; Resistance against thymidine phosphorylase (words) ([6]; listed as gemcitabine): did not display the resistance; half-life ([6]; thymidine phosphorylase, pH 7.4): 6 ± 1.8 min; half-life ([7]; human, AsPC-1 cell homogenates, pH 7.4): 33.7 ± 14.5 min; Difference in uptake amount with and without 10 mM Gly-Pro ([8]; Caco-2 cells): did not exhibit the difference; Papp at 2 h, 0.1 mM [12]: 1 ± 0.2 ×10⁻⁶ cm/s; Difference in membrane permeability with and without 10 mM Gly-Pro ([13]; Caco-2 monolayers): did not exhibit the difference; Species detected in the basolateral receiver compartment ([13]; following transport across Caco-2 monolayers): only cytosine; GI50 ([10]; Homo sapiens, ASPC1, pH 6, read-out: GI50 AsPC-1): 10.2 ± 1.6 mM; Papp at 90 min, 100 μM [14]: 2 ×10⁻⁶ cm/s; Peff, mouse perfusion ([11]; mouse jejunum, 100 μM, pH 6.0): 2.0 ± 0.2 ×10^−5 cm/s |
| CC(C)[C@@H](N)C(=O)OC[C@H]1O[C@@H](n2ccc(N)nc2=O)C(F)(F)[C@@H]1O [5′-D-Valyl-gemcitabine] | >120 | >120 | >120 | 42.0 ± 17.5 | 19.5 ± 4.4 | >120 | 87.2 ± 13.5 | 0 | 10 | 90 | 4 | 77 | 19 | 2.2 ± 0.9 | 2.2 | 6.3 | 46 | 3.1 | 2.3 | Dose linearity of uptake ([9]; AsPC-1 cells, 50 μM vs 100 μM): exhibited the dose linearity; Prodrug concentration in blood ([15]; after in situ perfusion of mouse small intestine): highest |
| Nc1ccn([C@@H]2O[C@H](COC(=O)[C@H](N)Cc3ccccc3)[C@@H](O)C2(F)F)c(=O)n1 [5′-D-Phenylalanyl-gemcitabine] | >120 | >120 | >120 | 21.7 ± 0.2 | 6.6 ± 1.3 | >120 | 63.9 ± 11.2 | 0 | 31 | 69 | 1 | 87 | 12 | 5.6 ± 1.1 | 10.9 | 9.4 | 70 | 3.3 | 2.0 | Stability in human liver microsomes, D-prodrug relative to L-prodrug [5]: 3.7 fold; Uptake enhancement relative to gemcitabine ([9]; AsPC-1 cells, lower concentration (50 μM)): did not show the enhancement of uptake |
